Measured values from different studies.
Target: Cannabinoid receptor 2 (CNR2, Homo sapiens, UniProt P34972)
Read-out: ligand displacement
Technique: radioligand

Structure (SMILES)	setting	Ki [nM]
NC(=O)[C@@H]1CC(F)(F)CN1C(=O)c1ccc(N2CC(F)(F)C2)c(OCC2CC2)n1	cell membranes	40
CCCCCc1cc(O)c(C/C=C(\C)CCC=C(C)C)c(O)c1C(=O)O	cell membranes	> 10000
Cc1c(C(=O)Nc2ccc(C(F)(F)F)cn2)nc(-c2ccc(Cl)cc2Cl)n1-c1ccc(OS(=O)(=O)CCC(F)(F)F)cc1	cell membranes	4.9
CCCCCc1cc(O)c2c(c1)OC(C)(C)c1ccc(C)cc1-2	cell membranes	73
CCOC(=O)[C@H](CSC)NC(=O)c1ccc(C2CC2)c(Cc2ccc(F)cc2)n1	cell membranes	3.2
CCCCCc1cc(O)c2c(c1)OC(C)(C)[C@@H]1CC[C@](C)(O)[C@@H](O)[C@@H]21	cell membranes	2140
CCCCC/C=C\C/C=C\C/C=C\C/C=C\CCCC(=O)NCCCl	cell membranes	5200
CCCc1cc(O)c2c(c1)OC(C)(C)c1ccc(C)cc1-2	cell membranes	4780
CCCCCn1c2ccccc2c2cc(C(=O)N3CCN(CC(=O)NC(C)(C)C)CC3)ccc21	–	2000
CCOC(=O)C(CC)(CCCSCCOCCOCCNc1ccc([N+](=O)[O-])c2nonc12)NC(=O)c1ccc(C2CC2)c(Cc2ccc(F)cc2)n1 (racemic)	cell membranes	22
CCCCCc1cc(O)c(C/C=C(\C)CCC2OC2(C)C)c(O)c1 (stereo not drawn)	cell membranes	4720
CCCC(C)(C)c1ccc2c(c1)OC(C)(C)[C@@H]1CC=C(C)C[C@@H]21	cell membranes	34.9
Cc1nonc1Cn1nnc2c(N3CC[C@H](O)C3)nc(C(C)(C)C)nc21	cell membranes	11
CC1(C)C(C(=O)c2cn(CCCCCF)c3ccccc23)C1(C)C	cell membranes	2.13
CCOC(=O)C(CCCOC)NC(=O)c1ccc(C2CC2)c(Cc2ccc(F)cc2)n1 (stereo not drawn)	cell membranes	17
